Sampled rows, rich in hits. Any-hit rate of the full collection: about 10%.
PMI activator: activators of human PMI, primary screen, biochemical, fluorescence intensity, near-Km mannose 6-phosphate; AID 1214, 2008; activation factor at 20 µM; Mannose-6-phosphate isomerase (Homo sapiens), P34949; actives 0.005% (n = 190,000); purified human PMI, coupled resazurin fluorescence, 20 min; hits give high values; 1 = vehicle control, 0 substrate-free wells;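 active = activation factor of 2 or more at 20 µM, relative to plate controls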
Target sequence (P34949 whole entry, looked up): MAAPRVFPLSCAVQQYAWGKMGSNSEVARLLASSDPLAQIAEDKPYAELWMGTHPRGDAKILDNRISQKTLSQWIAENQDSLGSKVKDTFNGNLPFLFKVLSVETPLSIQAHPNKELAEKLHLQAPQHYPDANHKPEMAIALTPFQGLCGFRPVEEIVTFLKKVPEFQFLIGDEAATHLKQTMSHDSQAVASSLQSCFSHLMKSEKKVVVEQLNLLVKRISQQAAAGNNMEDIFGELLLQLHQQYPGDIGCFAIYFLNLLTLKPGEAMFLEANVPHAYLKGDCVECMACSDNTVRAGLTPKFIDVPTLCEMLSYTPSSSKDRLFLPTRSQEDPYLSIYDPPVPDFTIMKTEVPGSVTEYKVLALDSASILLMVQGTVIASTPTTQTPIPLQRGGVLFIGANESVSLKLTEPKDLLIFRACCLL
PMI act satM6P: human PMI activators, high substrate, primary screen, biochemical, fluorescence intensity, near-saturating mannose 6-phosphate | coupled PMI enzyme assay, resazurin fluorescence, 20 min; hits give high values; 1 = untreated enzyme, 0 = substrate-free blank | activation factor at 20 µM | actives 0.34% (n = 190,000) | AID 1216, 2008;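 active = activation factor of 2 or more at 20 µM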
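assay system = human phosphomannose isomerase with PGI, G6PDH, diaphorase coupling enzymes | quantity = 15 ng/mL PMI | incubation = enzyme reaction with compound 20 min at room temperature | medium = HEPES pH 7.4 buffer with MgCl2 and Tween-20 | compound dosing = one concentration, 20 µM, in 1% DMSO | measured by = Diaphorase-driven resazurin-to-resorufin fluorescence, excitation 544, emission 590 nm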
L major viab: Leishmania major promastigote growth inhibition, primary screen; Leishmania major promastigotes, resazurin fluorescence viability; inhibition, % at 10 µM; actives 9% (n = 200,000); AID 1063, 2008; in the data active = inhibition above about 50%;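 note: promastigotes grown with compound for 44 hours at 28 °C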
WT yeast gro inh: growth inhibition of WT strain, primary screen, mitochondrial fusion inhibitor project, WT and mutant strains, chemical genetic; mitochondrial fusion phenotypic screen; inhibition, % at 10 µM; actives 2.1% (n = 190,000); AID 1362, 2008; in the data active = inhibition above about 58%; tested in S. cerevisiae
Diaph act CS: compounds boosting diaphorase resazurin reduction – biochemical, uHTS, resorufin fluorescence, counter-screen for diaphorase-coupled primary assays, primary screen. Diaphorase/resazurin coupled assay, 16 min; hits give high values; 1 = vehicle wells, 0 = NADH-free wells. activation factor at 20 µM. AID 1229, 2008. actives 0.005% (n = 190,000);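 active = diaphorase activity raised at least twofold by the compound at 20 µM; inactive = activation factor below 2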
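Material: purified diaphorase enzyme from Clostridium kluyveri / Medium: HEPES pH 7.4 buffer with MgCl2 and Tween 20 / Schedule: enzyme reaction of 16 min at room temperature / Measured by: resorufin fluorescence, excitation 544 nm, emission 590 nm / Evaluation: rise in resorufin formation, marking diaphorase activation or chemical reduction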
Hits are given with their value; - = inactive; . = not tested or not shown.

SMILES	PMI activator	PMI act satM6P	L major viab	WT yeast gro inh	Diaph act CS
CCCCNC(=O)CSc1nc2cc3c(cc2c(=O)n1CCC(=O)NCCc1ccc(OC)c(OC)c1)OCO3	-	-	52	-	-
COc1ccc(C(=O)Nc2ccc(Cl)c(S(=O)(=O)Nc3ccccc3OC)c2)cc1	-	-	-	-	-
CCc1nnc(NS(=O)(=O)c2ccc(NC(=O)c3ccc(Cl)cc3)cc2)s1	-	-	-	-	-
CSc1nnc(C)c(=O)n1COC(=O)c1ccc(S(=O)(=O)N2CCCC2)cc1	-	-	-	-	-
CCOc1ccc(/C(CC)=N/NC(=O)C2(C)CC2(Br)Br)cc1 (stereo not given)	-	-	58	-	-
O=C(NC(c1ccccc1)c1ccccc1)c1ccc(=O)[nH]n1	-	-	-	-	-
COc1ccc(NC(=O)COc2ccc(C(=O)OCC(=O)N(C(C)C)C(C)C)cc2OC)cc1	-	-	-	-	-
COc1ccc([N+](=O)[O-])cc1NC(=O)c1cc(C)c(C)o1	-	-	-	-	-
Cc1cc(SCC(=O)N(C)CC(=O)Nc2ccc(F)cc2)nc2ccccc12	-	-	-	-	-
O=C(Nc1ccc2nc(-c3ccccn3)[nH]c2c1)C1CCCCC1	-	-	100	-	-
O=C(NC(=S)NCCc1ccccc1)C1CCCCC1	-	-	87.7	-	-
Cc1ccc(NC(=S)N(CCCN2CCOCC2)Cc2ccccn2)cc1	-	-	-	-	-
O=C(Cc1cccs1)NCc1ccc(F)cc1	-	-	-	-	-
Cc1cc(C(=O)CN2C(=O)NC3(CCCc4sccc43)C2=O)c(C)n1-c1ccc(Cl)cc1 (stereo not given)	-	-	84	-	-
COc1ccccc1N(C)S(=O)(=O)c1ccc(C(=O)NC2=NCCS2)cc1	-	-	96	-	-
O=C(CCl)N(c1ccccc1)c1c[nH]c2ccccc12	-	-	97	-	-
O=c1c2c3n(c(=S)nc2[nH]n1-c1ccccc1)CCCCC3	-	-	-	-	-
Cc1ccc(C)c(N2CCN(C(=S)Nc3ccc4nc(N5CCN(C)CC5)cc(C)c4c3)CC2)c1	-	-	-	72	-
Cc1ccc(-c2csc(=Nc3cccnc3)n2CCCn2ccnc2)cc1C	-	-	95	-	-
COc1cccc(NC(=O)c2ccc(NC(=O)C3CC(=O)OC34CCCCC4)cc2)c1 (stereo not given)	-	-	-	-	-
CCC(=O)NC(=S)Nc1ccc(NC(=O)c2cccc([N+](=O)[O-])c2C)cc1	-	-	58	-	-
CCn1c2ccccc2c2cc(CN3CCN(Cc4cc(OC)ccc4O)CC3)ccc21	-	-	-	59.5	-
CCCCOC(=O)C1=C(C)Nc2nnnn2C1c1ccc(OC)c(OC)c1OC (stereo not given)	-	-	94	-	-
CCCCc1ccc(NC(=S)NCc2ccccc2OC)cc1	-	-	-	65	-
COc1ccc(CN=C2NC(=O)CC(C(=O)Nc3ccc([N+](=O)[O-])cc3C)S2)cc1 (stereo not given)	-	-	86.0	-	-
SMILES	PMI activator	PMI act satM6P	L major viab	WT yeast gro inh	Diaph act CS
Cc1ccc(C(C#N)c2ccc(C(=O)c3ccc(F)cc3)cc2)cc1 (stereo not given)	-	-	54.4	-	-
Cc1nc2ncc(Br)cc2[nH]1	-	-	-	-	-
CC(=O)NC1(C(F)(F)F)N=C(c2ccccc2)NC1=O (stereo not given)	-	-	-	-	-
Cc1cnc(NC(=O)c2c(O)c3cccc4c3n(c2=O)CCC4)s1	-	-	-	-	-
COc1ccccc1-n1cnnc1SCc1csc(-c2ccccc2)n1	-	-	-	-	-
COC(=O)Cn1ncc(N2C3CC(CC(C)(C)C3)C2C)c(Cl)c1=O (stereo not given)	-	-	81	-	-
Cc1nc2ccccc2n1CC(=O)OCC(=O)NCCc1ccccc1	-	-	-	-	-
O=C1NCCc2c1[nH]c1c(Cl)ccc(Cl)c21	-	-	-	89	-
CN(C)CCCNCCCCNC(=O)/C=N/O	-	-	-	-	-
O=C(N/N=C/c1cc(Br)ccc1O)C(=O)Nc1ccccc1OC(F)(F)C(F)F	-	-	99.2	-	-
COc1ccc(C2=NN(C(C#N)c3ccc(OC)cc3)C(c3ccccc3)C2)cc1 (stereo not given)	-	-	69	-	-
CCN1CCN(CC(=O)N/N=C/c2ccc(F)cc2F)CC1	-	-	-	-	-
Cc1ccc(NC2=C/C(=N/S(=O)(=O)c3cccs3)c3ccccc3C2=O)cc1C	-	-	82	-	-
CCCS(=O)(=O)c1nc(S(=O)(=O)c2ccc(C)cc2)c(NCc2ccc3c(c2)OCO3)s1	-	-	62	-	-
Cc1cc2cc(C(c3nnnn3C3CCCC3)N(Cc3cccnc3)Cc3ccco3)c(=O)[nH]c2cc1C (stereo not given)	-	-	-	-	-
Cc1ccc(Cn2c(SCCN3CCCCC3)nc3c2c(=O)n(C)c(=O)n3C)cc1	-	-	99	-	-
COC1=C(Nc2ccccc2)C(=O)c2ccccc2C1=O	-	-	-	-	-
Nc1nc2ccccc2n1CCOc1ccccc1Cl	-	-	100	-	-
Cc1ccc(CNC(=O)CNC(=S)N(Cc2ccccc2)Cc2cccnc2)cc1	-	-	97	-	-
Cc1cc(C)nc(Nc2n[nH]c(-c3ccc(N)cc3)n2)n1	-	-	-	60	-
COc1ccc(C)cc1NC(=O)c1ccc([N+](=O)[O-])cc1[N+](=O)[O-]	-	-	52.5	-	-
COc1ccc(CNC(=S)Nc2ccc(OC)cc2)cc1	-	-	52	-	-
O=C(CSCc1ccccc1)Nc1ccc(F)c(F)c1	-	-	-	-	-
COc1ccc(OC)c(NC(=O)c2ccc(CSc3nnc(C)s3)cc2)c1	-	-	-	-	-
CCNc1nc(NCC)nc(SCCOC(=O)Nc2ccc(Cl)cc2Cl)n1	-	-	-	-	-
COC(=O)c1sccc1NC(=S)N1CCN(c2cc(C)ccc2C)CC1	-	-	82	77	-
COc1cc2c(C(=O)N3CCN(c4ccccc4F)CC3)cn(C)c(=O)c2cc1OC	-	-	-	-	-
Cc1cc(-c2n[nH]c(=S)n2/N=C/c2cccc([N+](=O)[O-])c2)n[nH]1	-	-	51	-	-
COc1ccc(-n2cc3c(-c4cccc(Br)c4)nnc(C)c3n2)cc1	-	-	59	-	-
OCCCC1CCCN(Cc2cn[nH]c2-c2ccc(F)cc2F)C1 (stereo not given)	-	-	-	-	-

Screens: PubChem BioAssay, several laboratories
